# System: not listed separately
# Assay: Displacement of [3H]diprenorphine from zebrafish mu opioid receptor expressed in HEK293 cell membranes by radioligand displacement assay
# Parameters: species or system Danio rerio
# How it was run: (§1)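 Competition binding on membranes from stably transfected HEK293 cells expressing the zebrafish μ, δ1a or δ1b receptor. Cells were grown to 80% confluence, harvested and pelleted before membrane preparation. [3H]-diprenorphine served as radioligand. Nonspecific binding was defined with 10 μM naloxone. Data were fitted to a one-site displacement model.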
row,Compound,Ki [nM]
1,CC(C)C[C@H](NC(=O)[C@H](Cc1ccc(F)cc1)NC(=O)CNC(=O)CNC(=O)[C@@H](N)Cc1ccc(O)cc1)C(=O)O,210
2,NC(=O)[C@H](Cc1ccc(Cl)cc1)NC(=O)[C@H](Cc1c[nH]c2ccccc12)NC(=O)[C@@H]1CCCN1C(=O)[C@@H](N)Cc1ccc(O)cc1,71.9
3,NC(=O)[C@H](Cc1ccc(F)cc1)NC(=O)[C@H](Cc1c[nH]c2ccccc12)NC(=O)[C@@H]1CCCN1C(=O)[C@@H](N)Cc1ccc(O)cc1,51.6
4,CC(C)C[C@H](NC(=O)[C@H](Cc1ccc(Br)cc1)NC(=O)CNC(=O)CNC(=O)[C@@H](N)Cc1ccc(O)cc1)C(=O)O,287
5,NC(=O)[C@H](Cc1ccc(Br)cc1)NC(=O)[C@H](Cc1c[nH]c2ccccc12)NC(=O)[C@@H]1CCCN1C(=O)[C@@H](N)Cc1ccc(O)cc1,135
6,CC(C)C[C@H](NC(=O)[C@H](Cc1ccc(I)cc1)NC(=O)CNC(=O)CNC(=O)[C@@H](N)Cc1ccc(O)cc1)C(=O)O,540
7,CC(C)C[C@H](NC(=O)[C@H](Cc1ccccc1Cl)NC(=O)CNC(=O)CNC(=O)[C@@H](N)Cc1ccc(O)cc1)C(=O)O,1210
8,NC(=O)[C@H](Cc1ccc(I)cc1)NC(=O)[C@H](Cc1c[nH]c2ccccc12)NC(=O)[C@@H]1CCCN1C(=O)[C@@H](N)Cc1ccc(O)cc1,294
9,CC(C)C[C@H](NC(=O)[C@H](Cc1ccccc1Br)NC(=O)CNC(=O)CNC(=O)[C@@H](N)Cc1ccc(O)cc1)C(=O)O,1430
10,NC(=O)[C@H](Cc1ccccc1)NC(=O)[C@H](Cc1c[nH]c2ccccc12)NC(=O)[C@@H]1CCCN1C(=O)[C@@H](N)Cc1ccc(O)cc1 [ENDOMORPHIN-1],32.8
11,CC(C)C[C@H](NC(=O)[C@H](Cc1ccccc1I)NC(=O)CNC(=O)CNC(=O)[C@@H](N)Cc1ccc(O)cc1)C(=O)O,401
12,CC(C)C[C@H](NC(=O)[C@H](Cc1ccccc1F)NC(=O)CNC(=O)CNC(=O)[C@@H](N)Cc1ccc(O)cc1)C(=O)O,2230
13,CC(C)C[C@H](NC(=O)[C@H](Cc1ccc(Cl)cc1)NC(=O)CNC(=O)CNC(=O)[C@@H](N)Cc1ccc(O)cc1)C(=O)O,312

# System: not listed separately
# Assay: Displacement of [3H]diprenorphine from zebrafish delta1a opioid receptor expressed in HEK293 cell membranes by radioligand displacement assay
# Parameters: species or system Danio rerio
# How it was run: as §1
row,Compound,Ki [nM]
1,CC(C)C[C@H](NC(=O)[C@H](Cc1ccc(F)cc1)NC(=O)CNC(=O)CNC(=O)[C@@H](N)Cc1ccc(O)cc1)C(=O)O,11.7
2,NC(=O)[C@H](Cc1ccc(Cl)cc1)NC(=O)[C@H](Cc1c[nH]c2ccccc12)NC(=O)[C@@H]1CCCN1C(=O)[C@@H](N)Cc1ccc(O)cc1,1700
3,NC(=O)[C@H](Cc1ccc(F)cc1)NC(=O)[C@H](Cc1c[nH]c2ccccc12)NC(=O)[C@@H]1CCCN1C(=O)[C@@H](N)Cc1ccc(O)cc1,5330
4,CC(C)C[C@H](NC(=O)[C@H](Cc1ccc(Br)cc1)NC(=O)CNC(=O)CNC(=O)[C@@H](N)Cc1ccc(O)cc1)C(=O)O,34.1
5,NC(=O)[C@H](Cc1ccc(Br)cc1)NC(=O)[C@H](Cc1c[nH]c2ccccc12)NC(=O)[C@@H]1CCCN1C(=O)[C@@H](N)Cc1ccc(O)cc1,1900
6,CC(C)C[C@H](NC(=O)[C@H](Cc1ccc(I)cc1)NC(=O)CNC(=O)CNC(=O)[C@@H](N)Cc1ccc(O)cc1)C(=O)O,44.6
7,CC(C)C[C@H](NC(=O)[C@H](Cc1ccccc1Cl)NC(=O)CNC(=O)CNC(=O)[C@@H](N)Cc1ccc(O)cc1)C(=O)O,42.8
8,NC(=O)[C@H](Cc1ccc(I)cc1)NC(=O)[C@H](Cc1c[nH]c2ccccc12)NC(=O)[C@@H]1CCCN1C(=O)[C@@H](N)Cc1ccc(O)cc1,1590
9,CC(C)C[C@H](NC(=O)[C@H](Cc1ccccc1Br)NC(=O)CNC(=O)CNC(=O)[C@@H](N)Cc1ccc(O)cc1)C(=O)O,24.2
10,NC(=O)[C@H](Cc1ccccc1)NC(=O)[C@H](Cc1c[nH]c2ccccc12)NC(=O)[C@@H]1CCCN1C(=O)[C@@H](N)Cc1ccc(O)cc1 [ENDOMORPHIN-1],8470
11,CC(C)C[C@H](NC(=O)[C@H](Cc1ccccc1I)NC(=O)CNC(=O)CNC(=O)[C@@H](N)Cc1ccc(O)cc1)C(=O)O,15.5
12,CC(C)C[C@H](NC(=O)[C@H](Cc1ccccc1F)NC(=O)CNC(=O)CNC(=O)[C@@H](N)Cc1ccc(O)cc1)C(=O)O,115
13,CC(C)C[C@H](NC(=O)[C@H](Cc1ccc(Cl)cc1)NC(=O)CNC(=O)CNC(=O)[C@@H](N)Cc1ccc(O)cc1)C(=O)O,44.5

# System: not listed separately
# Assay: Displacement of [3H]diprenorphine from zebrafish delta1b opioid receptor expressed in HEK293 cell membranes by radioligand displacement assay
# Parameters: species or system Danio rerio
# How it was run: as §1
row,Compound,Ki [nM]
1,CC(C)C[C@H](NC(=O)[C@H](Cc1ccc(F)cc1)NC(=O)CNC(=O)CNC(=O)[C@@H](N)Cc1ccc(O)cc1)C(=O)O,10.6
2,NC(=O)[C@H](Cc1ccc(Cl)cc1)NC(=O)[C@H](Cc1c[nH]c2ccccc12)NC(=O)[C@@H]1CCCN1C(=O)[C@@H](N)Cc1ccc(O)cc1,2330
3,NC(=O)[C@H](Cc1ccc(F)cc1)NC(=O)[C@H](Cc1c[nH]c2ccccc12)NC(=O)[C@@H]1CCCN1C(=O)[C@@H](N)Cc1ccc(O)cc1,4800
4,CC(C)C[C@H](NC(=O)[C@H](Cc1ccc(Br)cc1)NC(=O)CNC(=O)CNC(=O)[C@@H](N)Cc1ccc(O)cc1)C(=O)O,27.6
5,NC(=O)[C@H](Cc1ccc(Br)cc1)NC(=O)[C@H](Cc1c[nH]c2ccccc12)NC(=O)[C@@H]1CCCN1C(=O)[C@@H](N)Cc1ccc(O)cc1,2680
6,CC(C)C[C@H](NC(=O)[C@H](Cc1ccc(I)cc1)NC(=O)CNC(=O)CNC(=O)[C@@H](N)Cc1ccc(O)cc1)C(=O)O,52.9
7,CC(C)C[C@H](NC(=O)[C@H](Cc1ccccc1Cl)NC(=O)CNC(=O)CNC(=O)[C@@H](N)Cc1ccc(O)cc1)C(=O)O,57.2
8,NC(=O)[C@H](Cc1ccc(I)cc1)NC(=O)[C@H](Cc1c[nH]c2ccccc12)NC(=O)[C@@H]1CCCN1C(=O)[C@@H](N)Cc1ccc(O)cc1,1960
9,CC(C)C[C@H](NC(=O)[C@H](Cc1ccccc1Br)NC(=O)CNC(=O)CNC(=O)[C@@H](N)Cc1ccc(O)cc1)C(=O)O,32.3
10,NC(=O)[C@H](Cc1ccccc1)NC(=O)[C@H](Cc1c[nH]c2ccccc12)NC(=O)[C@@H]1CCCN1C(=O)[C@@H](N)Cc1ccc(O)cc1 [ENDOMORPHIN-1],6200
11,CC(C)C[C@H](NC(=O)[C@H](Cc1ccccc1I)NC(=O)CNC(=O)CNC(=O)[C@@H](N)Cc1ccc(O)cc1)C(=O)O,28.5
12,CC(C)C[C@H](NC(=O)[C@H](Cc1ccccc1F)NC(=O)CNC(=O)CNC(=O)[C@@H](N)Cc1ccc(O)cc1)C(=O)O,91.1
13,CC(C)C[C@H](NC(=O)[C@H](Cc1ccc(Cl)cc1)NC(=O)CNC(=O)CNC(=O)[C@@H](N)Cc1ccc(O)cc1)C(=O)O,40.6

# Organism: Danio rerio
# Assay: Selectivity index, ratio of Ki for zebrafish delta1a opioid receptor to Ki for zebrafish mu opioid receptor
row,Compound,Ratio Ki
1,NC(=O)[C@H](Cc1ccccc1)NC(=O)[C@H](Cc1c[nH]c2ccccc12)NC(=O)[C@@H]1CCCN1C(=O)[C@@H](N)Cc1ccc(O)cc1 [ENDOMORPHIN-1],258

# Reference: ChEMBL document CHEMBL3621177, “Modulation of the Interaction between a Peptide Ligand and a G Protein-Coupled Receptor by Halogen Atoms” (ACS Med Chem Lett, 2015)
